Screens deposited in PubChem BioAssay by The Scripps Research Institute Molecular Screening Center.
This is a sample that favours compounds with a hit; in the whole collection about 1.7% have one here.
CHRM5 antagonist = CHRM5 antagonism in calcium assay; P08912; CHO-hM5 cells, Fluo-8 calcium fluorescence, ACh EC80; inhibition, % at 3 µM; 360,000 tested, 0.59% active;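 active = inhibition above a per-plate cutoff, the mean of that plate's test compounds plus 3 SD, cut at about 27% in these data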;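 note: 0% = acetylcholine EC80 with DMSO and 100% = DMSO without agonist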
Target sequence (P08912 whole entry, looked up): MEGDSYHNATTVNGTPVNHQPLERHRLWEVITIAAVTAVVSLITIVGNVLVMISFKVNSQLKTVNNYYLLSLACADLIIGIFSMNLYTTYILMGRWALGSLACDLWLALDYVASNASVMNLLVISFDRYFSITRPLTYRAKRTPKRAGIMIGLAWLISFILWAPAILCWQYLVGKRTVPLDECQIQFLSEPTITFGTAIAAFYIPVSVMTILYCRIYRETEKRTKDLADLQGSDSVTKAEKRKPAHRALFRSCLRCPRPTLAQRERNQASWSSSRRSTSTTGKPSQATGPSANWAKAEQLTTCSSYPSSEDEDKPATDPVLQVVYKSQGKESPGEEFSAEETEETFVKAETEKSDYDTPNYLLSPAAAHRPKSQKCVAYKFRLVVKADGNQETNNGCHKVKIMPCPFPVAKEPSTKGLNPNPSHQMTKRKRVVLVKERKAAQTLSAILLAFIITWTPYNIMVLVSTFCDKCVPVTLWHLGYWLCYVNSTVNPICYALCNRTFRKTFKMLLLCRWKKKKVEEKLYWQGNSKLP
CHO-K1 Ca antag = counter-screen for M1 antagonists: effect in parental CHO-K1 cells | inhibition, % at 3 µM | AID 602250 | ATP-induced calcium, Fluo-8 fluorescence | 360,000 tested, 0.6% active;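 active = inhibition above a per-plate cutoff, the plate's mean sample inhibition plus 3 SD, cut at about 24% in these data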;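 note: 0% = DMSO plus EC80 ATP and 100% = DMSO alone without ATP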
CHRM5 agonist = CHRM5 agonism in calcium assay | P08912 | CHO-K1 hM5 cells, Fluo-8 calcium fluorescence; 0% DMSO wells, 100% maximal acetylcholine response | activation, % at 3 µM | 360,000 tested, 0.19% active;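 active = activation above the run's mean over test compounds plus 3 SD, cut at about 23% in these data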;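 note: signal is peak over basal fluorescence ratio across the kinetic read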
CHO-K1 Ca PAM = counter-screen for M1 PAMs: effect in parental CHO-K1 cells | AID 602247 | ATP EC20, Fluo-8 calcium fluorescence; 0% at ATP EC20, 100% at ATP max | 360,000 tested, 0.02% active | activation, % at 3 µM;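 active = activation above the run cutoff, the mean activation of all test compounds plus 3 SD, cut at about 40% in these data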;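 note: peak over basal fluorescence ratio in a 140 s read after ATP addition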
M5 PAM = CHRM5 positive allosteric modulation | P08912 | CHO-K1 hM5, Fluo-8 calcium, ACh EC20 PAM; 0% = ACh EC20, 100% = ACh EC100 | activation, % at 3 µM | 360,000 tested, 0.3% active | AID 624038;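 active = activation above the run cutoff, the mean activation of all test compounds plus 3 SD, cut at about 18% in these data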
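Assay system: CHO-K1 hM5 cells / Incubation: Fluo-8 loading 80 min at 37 °C plus 30 min room temperature / Technique: Fluo-8 calcium dye fluorescence, kinetic read / Repeats: single replicate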
CHO-K1 Ca ag = nonselective activator or artifact in parental CHO-K1 cells; Fluo-8 calcium fluorescence; scaled to maximal ATP response, vehicle zero; activation, % at 3 µM; 360,000 tested, 0.48% active; AID 602248; in the data active = activation above about 15%;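 note: untransfected CHO-K1 host cells lacking M1 receptor as counterscreen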
An asterisk follows results filed as active.

SMILES	CHRM5 antagonist	CHO-K1 Ca antag	CHRM5 agonist	CHO-K1 Ca PAM	M5 PAM	CHO-K1 Ca ag
CCC1(c2ccccc2)NC(=O)N(CC(=O)NNC(=O)CCN2CCN(c3ccccc3)CC2)C1=O (stereo unspecified)	7.0	1.6	0.0	10.9	-2.3	-0.5
Cc1ccc2nc(-c3ccc(F)cc3)c(Cc3cccc(Cl)c3)n2c1	-4.3	32.0*	-4.8	-9.2	-5.4	-0.6
O=S(=O)(NCC1CCCO1)c1ccc(-c2ccc(S(=O)(=O)NCC3CCCO3)cc2)cc1 (stereo unspecified)	35.3*	15.4	6.7	-9.1	-24.5	13.0
Cc1ccc(NC(=O)c2ccc(Nc3ccccc3F)nc2)cc1	3.8	-1.4	-0.8	5.8	-5.5	1.0
O=C(CSc1nnc(CNC(=O)c2cccs2)o1)NCC1CCCO1 (stereo unspecified)	-5.5	-9.8	-2.0	22.3	5.4	1.2
O=C(O)Cc1ccc(NC(=O)COc2ccc3ccccc3c2)cc1	19.1	2.2	-2.3	-5.2	-5.7	-0.5
Cc1ccc(S(=O)(=O)N2CCC(C(=O)N/N=C/c3ccncc3)CC2)cc1	5.9	24.5*	-2.4	-8.4	7.5	-1.0
O=C(CCN1CCc2ccccc2C1)Nc1ccccc1	-4.2	6.4	-6.0	1.0	35.4*	0.1
CC(S(=O)(=O)c1ccccc1)S(=O)(=O)c1ccccc1	15.6	7.4	-1.4	8.6	-3.2	0.5
N#Cc1ccccc1OCC(=O)OCCCOC(=O)COc1ccccc1C#N	26.9*	1.4	-4.1	-0.4	-10.5	3.0
O=C(O)C1CC=CCC1C(=O)Nc1ccccc1 (stereo unspecified)	4.3	25.1*	1.7	-5.8	-6.0	-0.3
Cc1ccc(S(=O)(=O)N2C[C@H]3C(=O)C[C@@H]4C(=O)N(c5ccccc5)C(=O)[C@@H]4[C@@H]3C[C@H]2c2cccc(Cl)c2)cc1	7.5	31.0*	7.0	-1.2	-10.9	5.2
C[C@@H]1OC(C2CCCCC2)N(C)[C@H]2C[C@H]3c4[nH]c5ccccc5c4CCN3C[C@@H]12 (stereo partly specified)	3.6	24.2*	-3.0	-8.1	-2.0	-0.2
O=C(Nc1nc2ccsc2c(=O)s1)c1ccc(F)cc1Cl	-6.6	-3.3	2.6	-1.5	21.4*	0.3
CCn1c(=O)c(C(=O)NNC(=O)c2ccccc2Cl)c(O)c2ccccc21	4.8	-16.2	14.3	21.5	-1.0	35.1*
O=C(O)c1ccc(N/N=C/C=C/c2ccc([N+](=O)[O-])o2)cc1	28.4*	14.5	36.5*	-0.7	-9.8	11.6
COc1ccccc1CNc1ncnc2sccc12	27.3*	17.2	5.2	-18.6	-13.1	10.6
COCCNC(=O)/C(C#N)=C/c1ccc(N2CCOCC2)o1	-0.8	-11.0	1.0	17.1	3.1	4.1
O=C(C1COc2ccccc2O1)N1CCCCC1 (stereo unspecified)	8.8	23.9*	1.5	-19.5	-2.7	-0.6
CC1CCC(NC(=O)c2cc(S(=O)(=O)N3CCCCC3)c[nH]2)CC1 (stereo unspecified)	1.6	12.2	5.3	10.2	-3.8	4.4
CN(NS(=O)(=O)c1ccc(Cl)cc1)c1cnn(C)c(=O)c1Cl	-1.9	-4.4	3.8	-14.5	-8.7	-0.2
O=C1c2ccccc2C(=O)N1CN(C(=O)COc1ccccc1)c1ccccc1	0.0	-30.7	2.2	16.2	-7.5	2.8
CC(=O)c1ccc(OCCCC(=O)OCC(=O)N2CCN(S(=O)(=O)c3ccc(C)cc3C)CC2)cc1	20.6	14.3	3.9	-2.5	-15.3	17.8*
CC1CCC(C(C)C)C(OC(=O)Cn2c(-c3ccc(Br)cc3)[n+](C)c3ccccc32)C1 (stereo unspecified)	10.6	6.5	-11.9	19.8	-10.5	2.6
O=S(=O)(c1ccc(F)cc1)N1CCC(N2CCCC2)CC1	-3.5	40.0*	-4.5	4.5	0.8	-0.4
